TRPC6 inh: mouse TRPC6 channel inhibition; HEK293-TRPC6, membrane potential dye, ACh-evoked depolarization; hits give low values; B-score at 10 µM; hit rate 1.1% among 310,000; Q61143;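 active = B-score under library mean minus 3 SD, initial fluorescence not abnormally high, positive integrated signal ratio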;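 also: B-score derived from integrated fluorescence ratio over the kinetic read; more negative B-score means stronger inhibition of depolarization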
TRPC6 act: activates the mouse TRPC6 cation channel. HEK293-TRPC6 membrane potential dye fluorescence; hits give high values. B-score at 10 µM. hit rate 0.13% among 310,000;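 active = B-score of the integrated fluorescence ratio above library mean plus 3 SD, and starting fluorescence ratio within library mean plus 5 SD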;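 also: higher score means more depolarization so channel activation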
TRPC4 act: opens the mouse TRPC4 cation channel; B-score at 10 µM; hit rate 0.49% among 310,000; AID 2237; Q9QUQ5; HEK293 TRPC4beta/mu-opioid, Fluo4 calcium fluorescence; hits give high values;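 active = B-score above 5 SD of library B-scores, and initial fluorescence ratio not above library mean plus 5 SD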;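 also: positive B-score marks a calcium rise read as TRPC4 activation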
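Assay system – TRPC4beta and mu-opioid receptor HEK293 stable cells · Measured by – Fluo4 fluorescence, kinetic · Schedule – dye loading 45 min room temperature, 110 s kinetic read · Read-out – B-scored integrated calcium fluorescence ratio · Controls – buffer and maximal DAMGO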
TRPC4 potent: allosteric potentiators of mouse TRPC4 channel; Q9QUQ5; HEK293 TRPC4beta/mu-opioid, DAMGO EC20, Fluo-4 Ca2+ flux; hits give high values; hit rate 0.42% among 310,000; B-score at 10 µM;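 active = B-score of calcium response area above 5 SD of library B-scores, with initial fluorescence ratio within 5 SD of library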;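 also: B-score of integrated fluorescence ratio over time as area under calcium response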
TRPC4 inh: TRPC4 (mouse) channel inhibition; Q9QUQ5; B-score at 10 µM; HEK293 TRPC4beta/mu-opioid, DAMGO-evoked Fluo4 calcium flux; hits give low values; hit rate 0.39% among 300,000;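 active = B-score over 3 SD under the library average, no early fluorescence shift, positive overall ratio signal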
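Test system – stable TRPC4beta/mu-opioid receptor HEK293 cells · Probe or stimulus – DAMGO, a submaximal dose followed by a maximal one · Dosing – one concentration per compound · Signal – Fluo4 calcium fluorescence by kinetic imaging, 5 s 1 Hz baseline · Evaluation – per-well B score of integrated baseline-normalized Fluo4 ratio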
TRPC4 sel inh 2: second selectivity test of TRPC6 inhibitors: effect on mouse TRPC4; inhibition, % at 10 µM; shares compounds with TRPC6 inh; AID 2776; hit rate 42% among 920; HEK293 TRPC4/MOR, membrane potential dye fluorescence; channel activated by saturating DAMGO dose;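 active = compounds whose fluorescence signal differed from control wells by over 3 SD, either direction, in both duplicate plates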
TRPC4 spec: mouse TRPC4 off-target activity of TRPC6 inhibitors. HEK293 TRPC4/mu-opioid, membrane potential fluorescence. activity change, negative = inhibition, % at 10 µM. shares compounds with TRPC6 inh. AID 2777. hit rate 61% among 920;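 active = rise or fall in signal beyond 3 SD of buffer-only wells in both replicate plates, either sign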;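 also: integrated kinetic ratio of fluorescence range over baseline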
HEK293 MPD ctr 2-1: second counter-screen for TRPC6 inhibitors: parental HEK293 cells; shares compounds with TRPC6 inh; parental HEK293 membrane potential dye fluorescence; maximal acetylcholine challenge after compound addition; signal change vs control, % at 10 µM; hit rate 31% among 920; AID 2779;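 active = membrane potential signal moving either way by over 3 SD of the maximum-effect control, in both duplicate plates, meaning non-specific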
HEK293 MPD ctr-1: parental HEK293 nonspecific activity of TRPC6 inhibitors; shares compounds with TRPC6 inh; parental HEK293 membrane potential dye fluorescence; hit rate 60% among 920; membrane potential signal change, % at 10 µM;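 active = membrane potential signal shifting up or down by more than 3 SD of buffer-only wells, on both duplicate plates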
HEK293 MPD ctr-2: parental HEK293 nonspecific activity of TRPC6 modulators | shares compounds with TRPC6 inh | membrane potential dye fluorescence | membrane potential signal change, % at 10 µM | hit rate 51% among 2,400 | AID 488924;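 active = membrane potential signal moves up or down beyond 5 SD from buffer-only wells, on both duplicate plates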
HEK293 MPD ctr 2-2: second check of TRPC6 modulator effects in parental HEK293 cells. shares compounds with TRPC6 inh. membrane potential dye fluorescence; after compound, maximal acetylcholine stimulation. inhibition, % at 10 µM. hit rate 14% among 2,400. AID 488926;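 active = membrane potential signal drops by more than 5 SD from the mean control signal, in both duplicate plates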;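 also: plate controls were acetylcholine ECmax control wells for no effect and buffer only wells for full effect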
TRPC4 ctr mod: selectivity of TRPC6 modulators against mouse TRPC4; AID 488927; HEK293 TRPC4/mu-opioid, membrane potential fluorescence; percent change from control (negative = decrease, positive = increase), % at 10 µM; hit rate 69% among 2,400; shares compounds with TRPC6 inh;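 active = membrane potential signal moved up or down beyond 5 SD of buffer control wells, in both duplicate plates, actives on both sides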;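 also: plate controls were assay buffer wells for no effect and DAMGO maximal-effect wells for full effect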
TRPC4 ctr inh 2: second selectivity test of TRPC6 modulators against mouse TRPC4 | shares compounds with TRPC6 inh | HEK293 TRPC4/mu-opioid, membrane potential dye fluorescence; stimulated with maximal-effect DAMGO | inhibition, % at 10 µM | hit rate 55% among 2,400 | AID 488928;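 active = drop in membrane potential signal beyond 5 SD of the control wells in both duplicate plates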;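 also: TRPC4 counter screen for TRPC6 hits run under conditions tuned for TRPC6 not TRPC4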
TRPC6 inh conf: mouse TRPC6 inhibitor confirmation; shares compounds with TRPC6 inh; hit rate 43% among 3,300; AID 488960; HEK293-TRPC6, membrane potential dye, ACh-evoked depolarization; inhibition, % at 10 µM;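 active = fluorescence ratio falls more than 5 SD below the full-stimulation control mean, in both duplicate runs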;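 also: integrated fluorescence ratio of peak minus minimum over baseline after agonist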
TRPC6 act confirm: mouse TRPC6 activator confirmation; shares compounds with TRPC6 inh; HEK293-TRPC6 membrane potential dye fluorescence, FDSS; activation, % at 10 µM; hit rate 11% among 2,800; AID 488961;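 active = ratio signal rise beyond 5 SD above unstimulated control wells' mean, seen in both duplicate runs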;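 also: plate controls were buffer EC0 wells for no effect and acetylcholine ECmax response for full effect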
The depositor's hits bear a star; i = inactive; / = no result shown; + = active, no number. Most compounds without a hit are left out; they make up all but 2.3% or so of the library.

SMILES	TRPC6 inh	TRPC6 act	TRPC4 act	TRPC4 potent	TRPC4 inh	HEK293 MPD ctr-2	HEK293 MPD ctr 2-2	TRPC4 ctr mod	TRPC4 ctr inh 2	TRPC6 inh conf	TRPC6 act confirm	others
Cc1ccc(CN(C)C(=O)c2ccccc2Sc2ccccc2C#N)cc1	-5.07*	i	i	i	i	104.0%*	i	22.0%*	i	62.5%*	/
Cc1ccccc1OCC(O)CN1CCN(CCN2C(=O)c3cccc4cccc(c34)C2=O)CC1 (centres undefined)	-5.23*	i	i	i	i	i	i	-18.0%*	82.0%*	59.0%*	i
COc1ccccc1Nc1ncnc2c1c(C)c(C)n2CCCN(C)C	-5.19*	i	i	i	i	-101.0%*	i	-23.0%*	74.0%*	54.5%*	i
CC1CCCC(C)N1C(=O)c1ccc(S(=O)(=O)NCc2ccco2)cc1 (centres undefined)	i	i	i	i	i	/	/	/	/	/	/
N#Cc1c2ccc(OCC(=O)NCc3ccco3)cc2n2ccccc12	i	i	i	i	i	/	/	/	/	/	/
O=C(NC1CCCCC1)C(c1ccccc1)N(Cc1ccco1)C(=O)Cn1cnc2ccccc21 (centres undefined)	i	17*	i	i	i	277.0%*	i	119.0%*	i	i	109.0%*
COC(=O)c1ccc(NC(=O)N2CCCC(C(=O)c3ccccc3OC)C2)cc1 (centres undefined)	-9.16*	i	i	i	i	/	/	/	/	i	/	TRPC4 sel inh 2=i;TRPC4 spec=i;HEK293 MPD ctr 2-1=226.0%*;HEK293 MPD ctr-1=i
Cc1cc(C)cc(N(CCC#N)C(=O)COC(=O)C2CCN(c3ccc(C(F)(F)F)cn3)CC2)c1	-6.42*	i	i	i	i	i	i	13.5%*	i	i	i
Cc1[nH]c2nc3ccccc3n2c(=O)c1CCC(C)C	i	i	i	i	i	/	/	/	/	/	/
CCOc1cc2c(cc1/C=C/c1noc(C)c1[N+](=O)[O-])OC(C)C2 (centres undefined)	i	i	i	i	i	/	/	/	/	/	/
Cc1cccn2c(=O)c3cc(C#N)c(=N)n(Cc4ccncc4)c3nc12	-5.65*	i	i	i	i	-167.5%*	i	-29.5%*	i	i	i
COc1ccc(-c2cc(=Nc3ccc(C)cc3)c3ccccc3o2)cc1	-8.77*	i	i	i	i	/	/	/	/	i	i	TRPC4 sel inh 2=i;TRPC4 spec=-11.9%*;HEK293 MPD ctr 2-1=i;HEK293 MPD ctr-1=i
COc1cc(/C=C/C(=O)c2ccc3c(c2)OCO3)cc(Cl)c1O	i	52.3*	100*	i	i	+	+	257.5%*	53.5%*	/	342.0%*
COCCn1c(SCC(=O)Nc2cccc(NC(C)=O)c2)nc2c([nH]c3ccccc32)c1=O	i	i	i	i	i	/	/	/	/	/	/
O=C(NCc1ccc(Cl)cc1)C(=O)NCC1OCCN1S(=O)(=O)c1cc(F)ccc1F (centres undefined)	i	i	i	i	i	/	/	/	/	/	/
COc1cc(NC(=O)CN(C)S(=O)(=O)c2ccc3c(c2)CC(C)N3C(C)=O)cc(OC)c1 (centres undefined)	i	i	i	i	i	/	/	/	/	/	/
CCOC(=O)Cn1c(=O)cc(C)c2cccc(C)c21	i	i	i	i	i	/	/	/	/	/	/
Cc1nnc(SCCn2c(N3CCN(Cc4ccccc4)CC3)nc3c2c(=O)[nH]c(=O)n3C)s1	-7.77*	i	i	i	i	-278.5%*	i	-43.5%*	i	i	i
COc1ccccc1CN1CCC(n2nccc2NC(=O)CCCc2ccccc2)CC1	i	i	i	i	i	/	/	/	/	/	/
CC1CCC(C(C)C)C(OCC[N+](C)(C)C)C1 (centres undefined)	-7.73*	i	i	i	i	/	/	/	/	79.5%*	i	TRPC4 sel inh 2=i;TRPC4 spec=i;HEK293 MPD ctr 2-1=4.5%*;HEK293 MPD ctr-1=i
CCN(CC)CCSc1nc2ccccc2c(=S)n1-c1ccccc1	-7.32*	i	i	i	i	/	/	/	/	i	i	TRPC4 sel inh 2=33.0%*;TRPC4 spec=3.5%*;HEK293 MPD ctr 2-1=237.5%*;HEK293 MPD ctr-1=7.1%*
CN1CCN(CCCC(=O)c2ccc(C3CCCC3)cc2)CC1	i	i	i	i	i	/	/	/	/	/	/
COc1ccccc1-n1c(SCC(=O)Nc2ccc(NC(C)=O)cc2)nc2c([nH]c3ccccc32)c1=O	i	i	i	i	i	/	/	/	/	/	/
C=CCc1ccc(OCC(O)CN2CCN(c3ccccc3OC)CC2)c(OC)c1 (centres undefined)	i	i	i	i	i	/	/	/	/	/	/
O=[N+]([O-])c1cccc(C(=Nc2cccc(Cl)c2)NO)c1	-8.79*	i	i	i	i	/	/	/	/	i	i	TRPC4 sel inh 2=i;TRPC4 spec=i;HEK293 MPD ctr 2-1=i;HEK293 MPD ctr-1=i
Cc1ccc(CNC(=O)C2CCCN2S(=O)(=O)c2ccc(Cl)cc2)cc1 (centres undefined)	-5.44*	i	i	i	i	i	i	i	i	i	i
Cn1c(Cc2cccs2)nnc1SCC(=O)Nc1ccc(F)cc1F	i	i	i	i	i	/	/	/	/	/	/
CN1CCN(c2nc(-c3cccnc3)nc3ccccc23)CC1	-8.09*	i	i	i	i	-320.5%*	69.0%*	-57.0%*	66.5%*	56.5%*	i

Screens deposited in PubChem by Johns Hopkins Ion Channel Center.
